This note sets out measurements from ChEMBL document CHEMBL1122900, “Effects of alkyl and aryl substitution on the myocardial specificity of radioiodinated phosphonium, arsonium, and ammonium cations” (J Med Chem, 1985).

Each structure is given as a SMILES string.

In series [1] the test system is Rattus norvegicus. Kind of series: Evaluated for the distribution of radioactivity in tissues of female Fischer rats kidneys after 60 minutes intravenous administration; dose/g, range 3.33-4.68. The note with it: in vivo, 1 h. In kind it is ADME, organism-based, Kidney.
The subject of series [2] is Rattus norvegicus. Put plainly: Evaluated for the distribution of radioactivity in tissues of female Fischer rats thyroid after 30 minutes intravenous administration; dose/g, range 33-60. It counts as ADME, organism-based, Thyroid gland. The note with it: in vivo, 0.5 h. Put shortly: (§1)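 Female Fischer 344 rats (10-12 weeks, 170-200 g), fed ad libitum, got a single iv tail-vein injection under ether anaesthesia of the 125I-labelled cation (2.85-8.38 μCi). The tracer was dissolved in Me2SO, diluted with saline to 1% Me2SO and filtered. At the set times rats were killed by cervical fracture and blood taken by cardiac puncture. Organs were rinsed, blotted, weighed and gamma-counted against injectate standards. Results are %dose/g, mean and range, n=5. Thyroid weight was taken as 7.5 mg/100 g body weight.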

Series [3] has as its system Rattus norvegicus. Kind of series: Evaluated for the distribution of radioactivity in tissues of female Fischer rats blood after 5 minutes intravenous administration; dose/g, range 0.44-0.52. The note with it: in vivo. In kind it is ADME, organism-based.
Series [4] has as its system Rattus norvegicus. Put plainly: Evaluated for the distribution of radioactivity in tissues of female Fischer rats liver after 5 minutes intravenous administration; dose/g, range 0.93-1.20. It counts as ADME, organism-based. The note with it: in vivo. Put shortly: as §1
Series [5] concerns Rattus norvegicus. Kind of series: Evaluated for the distribution of radioactivity in tissues of female Fischer rats kidneys after 30 minutes intravenous administration; dose/g, range 6.28-7.41. It counts as ADME, organism-based, Kidney. The note with it: in vivo, 0.5 h.
The subject of series [6] is Rattus norvegicus. Put plainly: Evaluated for the distribution of radioactivity in tissues of female Fischer rats heart after 5 minutes intravenous administration; dose/g, range 2.72-3.52. It counts as ADME, organism-based. The note with it: in vivo.
Series [7] deals with Rattus norvegicus. Put plainly: Evaluated for the distribution of radioactivity in tissues of female Fischer rats liver after 60 minutes intravenous administration; dose/g, range 0.14-0.19. It counts as ADME, organism-based. The note with it: in vivo, 1 h. Put shortly: as §1
The test system of series [8] is Rattus norvegicus. Kind of series: Evaluated for the distribution of radioactivity in tissues of female Fischer rats thyroid after 60 minutes intravenous administration; dose/g, range 55-102. In kind it is ADME, organism-based, Thyroid gland. The note with it: in vivo, 1 h. Put shortly: as §1
Series [9] concerns Rattus norvegicus. Put plainly: Evaluated for the distribution of radioactivity in tissues of female Fischer rats thyroid after 5 minutes intravenous administration; dose/g, range 29-36. In kind it is ADME, organism-based, Thyroid gland. The note with it: in vivo. Put shortly:
as §1

Series [10] concerns Rattus norvegicus. Put plainly: Evaluated for the distribution of radioactivity in tissues of female Fischer rats lungs after 60 minutes intravenous administration; dose/g, range 0.97-1.54. In kind it is ADME, organism-based, Lung. The note with it: in vivo, 1 h. Put shortly: as §1
The subject of series [11] is Rattus norvegicus. Put plainly: Evaluated for the distribution of radioactivity in tissues of female Fischer rats blood after 60 minutes intravenous administration; dose/g, range 0.16-0.21. In kind it is ADME, organism-based. The note with it: in vivo, 1 h.
The test system of series [12] is Rattus norvegicus. Put plainly: Evaluated for the distribution of radioactivity in tissues of female Fischer rats lungs after 30 minutes intravenous administration; dose/g, range 1.07-1.30. It counts as ADME, organism-based, Lung. The note with it: in vivo, 0.5 h. Put shortly: as §1
Series [13] has as its system Rattus norvegicus. Put plainly: Evaluated for the distribution of radioactivity in tissues of female Fischer rats heart after 30 minutes intravenous administration; dose/g, range 2.47-2.96. In kind it is ADME, organism-based. The note with it: in vivo, 0.5 h.
In series [14] the test system is Rattus norvegicus. Put plainly: Evaluated for the distribution of radioactivity in tissues of female Fischer rats heart after 60 minutes intravenous administration; dose/g, range 2.88-4.32. In kind it is ADME, organism-based. The note with it: in vivo, 1 h.
Series [15] relates to Rattus norvegicus. Put plainly: Evaluated for the distribution of radioactivity in tissues of female Fischer rats liver after 30 minutes intravenous administration.; dose/g, range 0.23-0.29. It counts as ADME, organism-based. The note with it: in vivo, 0.5 h.
Series [16] deals with Rattus norvegicus. Put plainly: Evaluated for the distribution of radioactivity in tissues of female Fischer rats lungs after 5 minutes intravenous administration; dose/g, range 1.20-1.52. It counts as ADME, organism-based, Lung. The note with it: in vivo. Put shortly: as §1
The test system of series [17] is Rattus norvegicus. Kind of series: Evaluated for the distribution of radioactivity in tissues of female Fischer rats blood after 30 minutes intravenous administration; dose/g, range 0.25-0.32. The note with it: in vivo, 0.5 h. In kind it is ADME, organism-based.
Series [18] has as its system Rattus norvegicus. Put plainly: Evaluated for the distribution of radioactivity in tissues of female Fischer rats kidneys after 5 minutes intravenous administration; dose/g, range 9.87-11.9. The note with it: in vivo. In kind it is ADME, organism-based, Kidney.
Series [19] relates to Rattus norvegicus. Put plainly: Evaluated for the distribution of radioactivity in tissues of female Fischer rats lungs after 5 minutes intravenous administration; dose/g, range 1.18-1.44. The note with it: in vivo. In kind it is ADME, organism-based, Lung. Put shortly: as §1
For series [20], the system named is Rattus norvegicus. Kind of series: Evaluated for the distribution of radioactivity in tissues of female Fischer rats blood after 5 minutes intravenous administration; dose/g, range 0.32-0.46. It counts as ADME, organism-based. The note with it: in vivo.
In series [21] the test system is Rattus norvegicus. Put plainly: Evaluated for the distribution of radioactivity in tissues of female Fischer rats blood after 30 minutes intravenous administration; dose/g, range 0.18-0.24. It counts as ADME, organism-based. The note with it: in vivo, 0.5 h.
The test system of series [22] is Rattus norvegicus. Put plainly: Evaluated for the distribution of radioactivity in tissues of female Fischer rats kidneys after 30 minutes intravenous administration; dose/g, range 6.47-10.2. The note with it: in vivo, 0.5 h. It counts as ADME, organism-based, Kidney.
In series [23] the test system is Rattus norvegicus. Put plainly: Evaluated for the distribution of radioactivity in tissues of female Fischer rats thyroid after 60 minutes intravenous administration; dose/g, range 32-43. The note with it: in vivo, 1 h. In kind it is ADME, organism-based, Thyroid gland. Put shortly:
as §1

The subject of series [24] is Rattus norvegicus. Kind of series: Evaluated for the distribution of radioactivity in tissues of female Fischer rats blood after 60 minutes intravenous administration; dose/g, range 0.15-0.20. In kind it is ADME, organism-based. The note with it: in vivo, 1 h.
For series [25], the system named is Rattus norvegicus. Kind of series: Evaluated for the distribution of radioactivity in tissues of female Fischer rats lungs after 30 minutes intravenous administration; dose/g, range 1.12-1.39. In kind it is ADME, organism-based, Lung. The note with it: in vivo, 0.5 h. Put shortly:
as §1

Series [26] deals with Rattus norvegicus. Put plainly: Evaluated for the distribution of radioactivity in tissues of female Fischer rats lungs after 60 minutes intravenous administration; dose/g, range 0.94-1.36. In kind it is ADME, organism-based, Lung. The note with it: in vivo, 1 h. Put shortly: as §1
Series [27] deals with Rattus norvegicus. Kind of series: Evaluated for the distribution of radioactivity in tissues of female Fischer rats heart after 60 minutes intravenous administration; dose/g, range 3.21-3.92. In kind it is ADME, organism-based. The note with it: in vivo, 1 h.
Series [28] has as its system Rattus norvegicus. Kind of series: Evaluated for the distribution of radioactivity in tissues of female Fischer rats heart after 5 minutes intravenous administration; dose/g, range 2.82-3.86. It counts as ADME, organism-based. The note with it: in vivo.
For series [29], the system named is Rattus norvegicus. Put plainly: Evaluated for the distribution of radioactivity in tissues of female Fischer rats kidneys after 5 minutes intravenous administration; dose/g, range 11.7-14.6. It counts as ADME, organism-based, Kidney. The note with it: in vivo.
Series [30] has as its system Rattus norvegicus. Kind of series: Evaluated for the distribution of radioactivity in tissues of female Fischer rats thyroid after 5 minutes intravenous administration; dose/g, range 16-32. It counts as ADME, organism-based, Thyroid gland. The note with it: in vivo. Put shortly:
as §1

Series [31] deals with Rattus norvegicus. Kind of series: Evaluated for the distribution of radioactivity in tissues of female Fischer rats heart after 30 minutes intravenous administration; dose/g, range 2.67-3.69. In kind it is ADME, organism-based. The note with it: in vivo, 0.5 h.
Series [32] has as its system Rattus norvegicus. Put plainly: Evaluated for the distribution of radioactivity in tissues of female Fischer rats liver after 30 minutes intravenous administration; dose/g, range 0.22-0.30. It counts as ADME, organism-based. The note with it: in vivo, 0.5 h.
For series [33], the system named is Rattus norvegicus. Put plainly: Evaluated for the distribution of radioactivity in tissues of female Fischer rats liver after 5 minutes intravenous administration; dose/g, range 1.06-1.70. It counts as ADME, organism-based. The note with it: in vivo. Put shortly: as §1
The subject of series [34] is Rattus norvegicus. Kind of series: Evaluated for the distribution of radioactivity in tissues of female Fischer rats kidneys after 60 minutes intravenous administration; dose/g, range 5.02-6.57. In kind it is ADME, organism-based, Kidney. The note with it: in vivo, 1 h.
The subject of series [35] is Rattus norvegicus. Put plainly: Evaluated for the distribution of radioactivity in tissues of female Fischer rats liver after 60 minutes intravenous administration; dose/g, range 0.15-0.19. It counts as ADME, organism-based. The note with it: in vivo, 1 h. Put shortly: as §1
Series [36] deals with Rattus norvegicus. Kind of series: Evaluated for the distribution of radioactivity in tissues of female Fischer rats thyroid after 30 minutes intravenous administration; dose/g, range 29-44. In kind it is ADME, organism-based, Thyroid gland. The note with it: in vivo, 0.5 h. Put shortly: as §1

With `I/C=C/CCC[P+](C1CCCCC1)(C1CCCCC1)C1CCCCC1.[I-]`, the Distribution is recorded as 4.15% in the series on Rattus norvegicus [1]; 45% in the series on Rattus norvegicus [2]; 0.47% with Rattus norvegicus [3]; 1.06% in the series on Rattus norvegicus [4]; 6.89% with Rattus norvegicus [5]; 2.99% with Rattus norvegicus [6]. The Distribution with Rattus norvegicus [7] was 0.17%; in the series with Rattus norvegicus [8], 71%; in the series on Rattus norvegicus [9], 31%; in the series on Rattus norvegicus [10], 1.16%; in the series on Rattus norvegicus [11], 0.19%; in the series with Rattus norvegicus [12], 1.2%. The Distribution in the series with Rattus norvegicus [13] is listed as 2.67%; in the series with Rattus norvegicus [14] it was 3.42%; with Rattus norvegicus [15] it was 0.25%; in the series with Rattus norvegicus [16], 1.31%; in the series with Rattus norvegicus [17], 0.28%; in the series with Rattus norvegicus [18] it was 11.06%.
Take `I/C=C/CCC[P+](c1ccccc1)(C1CCCCC1)C1CCCCC1.[I-]`: the Distribution in the series with Rattus norvegicus [19] is 1.32%; in the series with Rattus norvegicus [20], 0.37%; in the series with Rattus norvegicus [21], 0.2%; in the series on Rattus norvegicus [22], 8.41%; in the series with Rattus norvegicus [23], 39%; in the series with Rattus norvegicus [24], 0.17%. Also, the Distribution in the series on Rattus norvegicus [25] was 1.24%; in the series with Rattus norvegicus [26], 1.15%; with Rattus norvegicus [27], 3.47%; with Rattus norvegicus [28], 3.44%; in the series on Rattus norvegicus [29], 13.07%; in the series on Rattus norvegicus [30], 25%. Further, the Distribution was determined as 3.17% with Rattus norvegicus [31]; 0.26% in the series with Rattus norvegicus [32]; 1.39% with Rattus norvegicus [33]; 5.66% in the series with Rattus norvegicus [34]; 0.17% with Rattus norvegicus [35]; 38% with Rattus norvegicus [36].
